Assay results from ChEMBL document CHEMBL4699542, “Design and synthesis of novel methoxypyridine-derived gamma-secretase modulators” (Bioorg Med Chem, 2020).
≈ marks a conversion by molar mass, not a printed value.

Legend:
[1] = Kinetic aqueous solubility of the compound in pH 7.4 PBS buffer by UV/Visible absorbance analysis; format: physicochemical; details: read-out: Kinetic_solubility
Summary of the method: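 Kinetic solubility determined in PBS at pH 7.4 by UV/Vis absorbance, reported in μM.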

Gamma-secretase = experiment: Modulation of gamma secretase in human SH-SY5Y cells overexpressing wild type APP751 assessed as inhibition of amyloid beta (35 to 42 residues) formation incubated for overnight by ELISA; format: cell-based
Summary of the method: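 SHSY5Y-APP751 cells plated at 75K/well and incubated overnight at 37 °C, then treated 24 h over 10 concentrations ([…]–10 μM, 1:3.16 steps, in duplicate). Medium Aβ42 measured by sandwich ELISA (Aβ35–42 capture, AP-conjugated Aβ1–12 detection, CDP-Star luminescence) against an Aβ42 standard curve.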

[2] = Metabolic stability in human liver microsomes assessed as parent compound remaining at 1 uM incubated for 30 mins; format: ADME, Microsome; details: microsomes, 0.5 h, 1 µM
Summary of the method: (§1)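 Test compound at 1 μM incubated 30 min with human, rat or mouse liver microsomes (1 mg/mL); parent remaining expressed as %.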

[3] = Metabolic stability in rat liver microsomes assessed as parent compound remaining at 1 uM incubated for 30 mins; format: ADME, Microsome; details: 0.5 h; summary of the method: as §1
[4] = Metabolic stability in mouse liver microsomes assessed as parent compound remaining at 1 uM incubated for 30 mins; format: ADME, Microsome; details: 0.5 h; summary of the method: as §1
Cytochrome P450 3A4 = Cytochrome P450 3A4 (Homo sapiens, UniProt P08684); experiment: Inhibition of recombinant CYP3A4 (unknown origin) by fluorescence-based assay; format: ADME
Chain of Cytochrome P450 3A4 (P08684 whole entry): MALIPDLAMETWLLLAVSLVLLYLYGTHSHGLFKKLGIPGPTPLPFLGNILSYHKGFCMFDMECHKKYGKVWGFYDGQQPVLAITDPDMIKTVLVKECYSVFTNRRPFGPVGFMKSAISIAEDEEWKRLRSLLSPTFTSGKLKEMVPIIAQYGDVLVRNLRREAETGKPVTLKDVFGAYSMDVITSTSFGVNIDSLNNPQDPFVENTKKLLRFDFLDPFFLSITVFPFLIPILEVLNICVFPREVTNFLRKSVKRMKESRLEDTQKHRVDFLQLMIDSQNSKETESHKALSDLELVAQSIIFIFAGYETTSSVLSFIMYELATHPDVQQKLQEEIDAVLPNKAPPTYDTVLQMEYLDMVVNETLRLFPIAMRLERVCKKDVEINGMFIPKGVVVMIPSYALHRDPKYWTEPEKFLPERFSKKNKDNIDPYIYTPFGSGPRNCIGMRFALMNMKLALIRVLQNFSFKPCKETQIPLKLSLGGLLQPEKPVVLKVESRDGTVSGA

Cytochrome P450 1A2 = target: T1, Cytochrome P450 1A2 (Homo sapiens, UniProt P05177); experiment: Inhibition of recombinant CYP1A2 (unknown origin) by fluorescence-based assay; format: ADME
T1 sequence (P05177 whole entry): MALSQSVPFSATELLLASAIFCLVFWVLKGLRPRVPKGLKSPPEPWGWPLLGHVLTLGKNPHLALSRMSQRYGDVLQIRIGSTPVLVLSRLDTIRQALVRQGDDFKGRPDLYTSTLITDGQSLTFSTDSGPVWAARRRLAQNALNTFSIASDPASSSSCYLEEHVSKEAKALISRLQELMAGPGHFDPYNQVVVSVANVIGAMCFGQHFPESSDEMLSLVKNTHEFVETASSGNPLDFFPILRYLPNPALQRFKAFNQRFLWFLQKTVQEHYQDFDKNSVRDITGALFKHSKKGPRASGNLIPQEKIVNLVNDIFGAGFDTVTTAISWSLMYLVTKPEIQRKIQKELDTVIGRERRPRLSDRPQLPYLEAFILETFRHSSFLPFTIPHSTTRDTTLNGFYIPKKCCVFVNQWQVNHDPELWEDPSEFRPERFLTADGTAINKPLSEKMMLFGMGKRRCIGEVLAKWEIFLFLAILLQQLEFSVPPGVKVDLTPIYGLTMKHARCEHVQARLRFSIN
Summary of the method: (§2)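 Recombinant CYP isoforms (five tested) screened for inhibition in fluorescence-based assays; IC50 in μM.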

Cytochrome P450 2C9 = Cytochrome P450 2C9 (Homo sapiens, UniProt P11712); experiment: Inhibition of recombinant CYP2C9 (unknown origin) by fluorescence-based assay; format: ADME; summary of the method: as §2
Chain of Cytochrome P450 2C9 (P11712 whole entry): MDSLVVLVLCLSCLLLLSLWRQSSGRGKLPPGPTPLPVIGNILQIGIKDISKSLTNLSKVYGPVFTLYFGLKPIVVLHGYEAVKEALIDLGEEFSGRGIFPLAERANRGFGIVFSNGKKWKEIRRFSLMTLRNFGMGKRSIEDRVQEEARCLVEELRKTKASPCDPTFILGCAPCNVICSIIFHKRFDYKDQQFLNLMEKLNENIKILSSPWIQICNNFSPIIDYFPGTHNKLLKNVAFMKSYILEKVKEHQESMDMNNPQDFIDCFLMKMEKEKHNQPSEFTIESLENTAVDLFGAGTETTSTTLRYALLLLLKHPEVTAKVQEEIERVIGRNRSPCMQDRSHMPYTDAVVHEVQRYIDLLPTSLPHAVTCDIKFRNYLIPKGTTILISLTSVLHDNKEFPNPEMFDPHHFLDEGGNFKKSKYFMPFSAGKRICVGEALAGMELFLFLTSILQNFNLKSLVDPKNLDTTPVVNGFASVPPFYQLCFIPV

Cytochrome P450 2C19 = Cytochrome P450 2C19 (Homo sapiens, UniProt P33261); experiment: Inhibition of recombinant CYP2C19 (unknown origin) by fluorescence-based assay; format: ADME; summary of the method: as §2
Chain of Cytochrome P450 2C19 (P33261 whole entry): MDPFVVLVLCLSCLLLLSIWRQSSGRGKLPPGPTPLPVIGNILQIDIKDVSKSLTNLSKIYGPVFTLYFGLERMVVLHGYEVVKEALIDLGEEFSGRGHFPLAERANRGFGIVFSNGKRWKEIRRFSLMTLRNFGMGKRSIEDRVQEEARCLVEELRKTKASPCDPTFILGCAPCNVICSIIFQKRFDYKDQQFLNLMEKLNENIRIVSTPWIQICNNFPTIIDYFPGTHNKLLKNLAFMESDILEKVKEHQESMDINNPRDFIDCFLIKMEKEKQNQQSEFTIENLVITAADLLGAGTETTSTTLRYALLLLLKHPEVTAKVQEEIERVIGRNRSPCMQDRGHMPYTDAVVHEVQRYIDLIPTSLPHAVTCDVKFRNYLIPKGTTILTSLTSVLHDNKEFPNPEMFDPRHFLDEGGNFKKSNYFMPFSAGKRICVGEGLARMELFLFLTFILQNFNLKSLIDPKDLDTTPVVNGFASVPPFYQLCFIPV

Cytochrome P450 2D6 = Cytochrome P450 2D6 (Homo sapiens, UniProt P10635); experiment: Inhibition of recombinant CYP2D6 (unknown origin) by fluorescence-based assay; format: ADME; summary of the method: as §2
Chain of Cytochrome P450 2D6 (P10635 whole entry): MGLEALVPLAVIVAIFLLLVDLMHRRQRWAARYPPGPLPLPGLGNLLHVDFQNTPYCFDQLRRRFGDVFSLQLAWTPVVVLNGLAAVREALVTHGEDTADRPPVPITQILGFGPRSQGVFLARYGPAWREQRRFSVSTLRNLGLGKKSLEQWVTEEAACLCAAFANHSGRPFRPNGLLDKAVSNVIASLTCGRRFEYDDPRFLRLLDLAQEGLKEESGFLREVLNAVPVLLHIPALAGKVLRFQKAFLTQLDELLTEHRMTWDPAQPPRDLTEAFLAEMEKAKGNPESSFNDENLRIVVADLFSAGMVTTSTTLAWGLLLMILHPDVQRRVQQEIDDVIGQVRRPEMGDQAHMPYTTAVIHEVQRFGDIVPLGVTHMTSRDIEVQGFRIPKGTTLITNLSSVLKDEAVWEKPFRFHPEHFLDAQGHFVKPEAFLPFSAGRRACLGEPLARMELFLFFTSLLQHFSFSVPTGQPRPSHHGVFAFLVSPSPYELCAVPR

Compound	solubility kinetic [1]	IC50 (Gamma-secretase)	Stabilty [2]	Stabilty [3]	Stabilty [4]	IC50 (Cytochrome P450 3A4)	IC50 (Cytochrome P450 1A2)	IC50 (Cytochrome P450 2C9)	IC50 (Cytochrome P450 2C19)	IC50 (Cytochrome P450 2D6)
COc1nc(-c2csc(Nc3c4c(nn3C3CCC3)CCCC4)n2)ccc1-n1cnc(C)c1	30 µM (≈ 13.8 µg/mL)	64 nM	9.5%	42%	44%	590 nM	> 100000 nM	660 nM	1600 nM	> 100000 nM
COc1nc(-c2csc(Nc3c4c(nn3C(C)C)CCCC4)n2)ccc1-n1cnc(C)c1	3.3 µM (≈ 1.48 µg/mL)	46 nM	10%	64%	45%					
COc1nc(-c2csc(Nc3cc(C(C)(C)C)nn3CC(F)(F)F)n2)ccc1-n1cnc(C)c1	1.7 µM (≈ 0.836 µg/mL)	73 nM	47%	90%	93%	1000 nM	18000 nM	20000 nM	9000 nM	> 100000 nM
COCCn1nc2c(c1Nc1nc(-c3ccc(-n4cnc(C)c4)c(OC)n3)cs1)CCCC2	20 µM (≈ 9.31 µg/mL)	144 nM	1.8%	45%	29%					
COc1nc(-c2csc(Nc3c4c(nn3C3CCCCC3)CCCC4)n2)ccc1-n1cnc(C)c1	< 1.6 µM	63 nM								
CCn1nc(C(C)(C)C)cc1Nc1nc(-c2ccc(-n3cnc(C)c3)nc2)cs1	< 1.6 µM	292 nM	43%	60%	87%					
COc1nc(-c2csc(Nc3c4c(nn3C3CCOC3)CCCC4)n2)ccc1-n1cnc(C)c1 (racemic)	19 µM (≈ 9.07 µg/mL)	102 nM	2.1%	42%	70%					
COc1cc(-c2csc(Nc3cc(C(C)(C)C)nn3C)n2)ccc1-n1cnc(C)c1		253 nM	60%	76%	92%					
CCn1nc2c(c1Nc1nc(-c3ccc(-n4cnc(C)c4)c(OC)n3)cs1)C(C)CC2(C)C (racemic)	9.2 µM (≈ 4.27 µg/mL)	72 nM	12%	38%	21%	1500 nM	> 100000 nM	35000 nM	33000 nM	> 100000 nM
Cc1cn(-c2ccc(-c3csc(Nc4c5c(nn4C)CCCC5)n3)cn2)cn1		> 1000 nM								
CCn1nc2c(c1Nc1nc(-c3ccc(-n4cnc(C)c4)c(OC)c3)cs1)CCCC2	4.6 µM (≈ 2 µg/mL)	171 nM								
COc1nc(-c2csc(Nc3c4c(nn3CCCN3CCOCC3)CCCC4)n2)ccc1-n1cnc(C)c1	39 µM (≈ 20.9 µg/mL)	126 nM	1.9%	6.4%	0.7%					
CCCn1nc(C(C)(C)C)cc1Nc1nc(-c2ccc(-n3cnc(C)c3)c(OC)n2)cs1	2.1 µM (≈ 0.948 µg/mL)	100 nM								
COc1nc(-c2csc(Nc3c4c(nn3C3CCCC3)CCCC4)n2)ccc1-n1cnc(C)c1	1.8 µM (≈ 0.856 µg/mL)	83 nM								
Cc1cn(-c2ccc(-c3csc(Nc4cc(C(C)(C)C)nn4C)n3)cc2)cn1		275 nM								
CCn1nc(C(C)(C)C)cc1Nc1nc(-c2ccc(-n3cnc(C)c3)cc2)cs1		339 nM								
CCn1nc2c(c1Nc1nc(-c3ccc(-n4cnc(C)c4)c(O)n3)cs1)CCCC2		468 nM								
COc1nc(-c2csc(Nc3cc(C(C)(C)C)nn3C)n2)ccc1-n1cnc(C)c1		136 nM								
COc1nc(-c2csc(Nc3cc(C(F)(F)F)nn3C(C)(C)C)n2)ccc1-n1cnc(C)c1	< 1.6 µM	126 nM								
CCn1nc2c(c1Nc1nc(-c3ccc(-n4cnc(C)c4)nc3)cs1)CCCC2		> 1000 nM								
Cc1cn(-c2ccc(-c3csc(Nc4cc(C(C)(C)C)nn4C)n3)cn2)cn1		590 nM								
COc1nc(-c2csc(Nc3c4c(nn3C)CCCC4)n2)ccc1-n1cnc(C)c1	15 µM (≈ 6.32 µg/mL)	105 nM	36%	60%	34%					
